Source: paper PMC10694493 (Cell Reports Methods, 2023)

Assay: B2LiVe 1D-1H amide-selective NMR, solution-to-membrane partitioning
Format: binding
Settings: POPC:POPG 9:1 LUV; 3 μM protein; pH 4.2
Summary of the method: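 Test protein held constant while POPC:POPG 9:1 LUV (reverse-phase evaporation, 40 mM stock, extruded through 1.2 μm filters) are titrated from 0 to 2 mM. Buffer: 20 mM HEPES-Na, 20 mM NaCl, 5% D2O, 25°C. 1D amide-selective HET-SOFAST 1H spectra at 800 MHz, PC9 120° pulse centred at 9.5 ppm. Fraction in solution is taken from the amide integral after subtracting the highest-lipid vesicle spectrum.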

B1: apo-Mb: apo-myoglobin, 16.9 kDa amphitropic protein, Sigma-Aldrich (protein, UniProt P68082 2-154, looked up)
Myoglobin: GLSDGEWQQVLNVWGKVEADIAGHGQEVLIRLFTGHPETLEKFDKFKHLKTEAEMKASEDLKKHGTVVLTALGGILKKKGHHEAELKPLAQSHATKHKIPIKYLEFISDAIIHVLHSKHPGDFGADAQGAMTKALELFRNDIAAKYKELGFQG
modifications: heme-free
NMR signal remaining at the highest lipid concentration: completely disappears
